Our source for the inhibition and Activity values is ChEMBL document CHEMBL4732081, “Development of prohibitin ligands against osteoporosis” (Eur J Med Chem, 2021).

Active and inactive are the calls of the source. The calls are words filed in the database; no cut-off is given here.

Data set [1] in a line: Inhibition of osteoclastogenesis in human bone marrow derived CD14+ pre-osteoclasts assessed as blocked of osteoclast differentiation in presence of M-CSF and RANKL at 1 uM measured after 11 days by TRAP staining method relative to control. To be noted: 264 h, time 11 day. The format is functional. Summed up: (§1)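 Human CD14+ cells came from donor PBMCs by Ficoll centrifugation (500g, 25 min) and CD14 microbead MACS selection. They were seeded at 45 x 10^4 cells/well in α-MEM, 10% FCS, 25 ng/ml hM-CSF. From day 3, medium with 25 ng/ml hM-CSF and 100 ng/ml hRANKL ± compound was changed twice weekly; about 11 days. TRAP-stained multinucleated cells were counted, as % vs RANKL positive control. Monocyte lots differed between series.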

The nature of data set [2]: Inhibition of osteoclastogenesis in human […] CD14+ pre-osteoclasts assessed as blocked of osteoclast differentiation in presence of M-CSF and RANKL at 10 uM measured after 11 days by TRAP staining method relative to control. The format is functional. To be noted: 264 h, time 11 day. The procedure, abridged:
as §1

A short description of data set [3]: Inhibition of osteoclastogenesis in human bone marrow derived CD14+ pre-osteoclasts assessed as blocked of osteoclast differentiation in presence of M-CSF and RANKL at 5 uM measured after 11 days by TRAP staining method relative to control. The format is functional. To be noted: 264 h, time 11 day. Summed up:
as §1

Data set [4] relates to Monocyte. Briefly: Inhibition of osteoclastogenesis in human bone marrow derived CD14+ monocytes assessed as decrease in RANKL-induced TRAP mRNA expression at 1 to 10 uM measured after 4 days by qRT-PCR method. The format is functional. To be noted: dose 1-10 µM, time 4.0 day. Summed up: (§2)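 CD14+ cells were seeded and, from day 3, treated with 25 ng/ml hM-CSF and 100 ng/ml hRANKL ± compound for 4 days. Target mRNA was measured by qRT-PCR, normalized to GAPDH, with comparative Ct quantification. Each assay was performed in triplicate.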

Data set [5] relates to Monocyte. Nature of the data set: Inhibition of osteoclastogenesis in human bone marrow derived CD14+ monocytes assessed as decrease in RANKL-induced Cathepsin K mRNA expression at 1 to 10 uM measured after 4 days by qRT-PCR method. To be noted: dose 1-10 µM, time 4.0 day. The data set is classed as functional. Summed up:
as §2

Data set [6] deals with MAP kinase p38 (Homo sapiens) (UniProt O15264+Q15759+Q16539+P53778). Briefly: Effect on p38 phosphorylation in human M-CSF treated human bone marrow derived CD14+ monocytes at 10 uM preincubated for 4 hrs followed by IL-6 stimulation and measured after 15 mins by Western blot assay. To be noted: Monocyte, time 4.25 hrs. The procedure, abridged: (§3)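 Human CD14+ monocytes were cultured 3 days with 25 ng/ml M-CSF. They were then treated with vehicle or 10 µM compound for 4 h without FBS and M-CSF, and stimulated with IL-6 (25 ng/mL) for 15 min. Equal-protein lysates were run on SDS-PAGE and transferred to PVDF. Blots were probed overnight at 4°C with primary antibodies, with fluorescent secondary detection.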
Background: In western blotting, separated proteins are transferred to a membrane and probed.

In data set [7] the test system is Monocyte. Nature of the data set: Effect on ERK phosphorylation in human M-CSF treated human bone marrow derived CD14+ monocytes at 10 uM preincubated for 4 hrs followed by IL-6 stimulation and measured after 15 mins by Western blot assay. To be noted: time 4.25 hrs. The procedure, abridged:
as §3

Data set [8] relates to Monocyte. Briefly: Effect on ERK expression in human M-CSF treated human bone marrow derived CD14+ monocytes at 10 uM preincubated for 4 hrs followed by IL-6 stimulation and measured after 15 mins by Western blot assay. The data set is classed as functional. To be noted: time 4.25 hrs. Summed up:
as §3

The subject of data set [9] is Monocyte. Nature of the data set: Effect on p38 expression in human M-CSF treated human bone marrow derived CD14+ monocytes at 10 uM preincubated for 4 hrs followed by IL-6 stimulation and measured after 15 mins by Western blot assay. The data set is classed as functional, tissue-based. To be noted: time 4.25 hrs. Summed up: as §3
The target of data set [10] is Signal transducer and activator of transcription 3 (Homo sapiens) (UniProt P40763). Briefly: Inhibition of STAT3 phosphorylation at Ser-727 in human M-CSF treated human bone marrow derived CD14+ monocytes at 10 uM preincubated for 4 hrs followed by IL-6 stimulation and measured after 15 mins by Western blot assay. To be noted: Monocyte, time 4.25 hrs. Summed up: as §3

Data set [11] concerns Monocyte. Briefly: Inhibition of osteoclastogenesis in human bone marrow derived CD14+ monocytes assessed as decrease in RANKL-induced NFATc1 mRNA expression at 1 to 10 uM measured after 4 days by qRT-PCR method. To be noted: dose 1-10 µM, time 4.0 day. The format is functional. Summed up: as §2
Background: Real-time PCR tracks product formation cycle by cycle.

Data set [12] can be described thus: Cytotoxicity against human bone marrow derived CD14+ pre-osteoclasts upto 10 uM. To be noted: osteoclast. The data set is classed as tissue-based.

Sequence of Signal transducer and activator of transcription 3 (Homo sapiens) (P40763 whole entry): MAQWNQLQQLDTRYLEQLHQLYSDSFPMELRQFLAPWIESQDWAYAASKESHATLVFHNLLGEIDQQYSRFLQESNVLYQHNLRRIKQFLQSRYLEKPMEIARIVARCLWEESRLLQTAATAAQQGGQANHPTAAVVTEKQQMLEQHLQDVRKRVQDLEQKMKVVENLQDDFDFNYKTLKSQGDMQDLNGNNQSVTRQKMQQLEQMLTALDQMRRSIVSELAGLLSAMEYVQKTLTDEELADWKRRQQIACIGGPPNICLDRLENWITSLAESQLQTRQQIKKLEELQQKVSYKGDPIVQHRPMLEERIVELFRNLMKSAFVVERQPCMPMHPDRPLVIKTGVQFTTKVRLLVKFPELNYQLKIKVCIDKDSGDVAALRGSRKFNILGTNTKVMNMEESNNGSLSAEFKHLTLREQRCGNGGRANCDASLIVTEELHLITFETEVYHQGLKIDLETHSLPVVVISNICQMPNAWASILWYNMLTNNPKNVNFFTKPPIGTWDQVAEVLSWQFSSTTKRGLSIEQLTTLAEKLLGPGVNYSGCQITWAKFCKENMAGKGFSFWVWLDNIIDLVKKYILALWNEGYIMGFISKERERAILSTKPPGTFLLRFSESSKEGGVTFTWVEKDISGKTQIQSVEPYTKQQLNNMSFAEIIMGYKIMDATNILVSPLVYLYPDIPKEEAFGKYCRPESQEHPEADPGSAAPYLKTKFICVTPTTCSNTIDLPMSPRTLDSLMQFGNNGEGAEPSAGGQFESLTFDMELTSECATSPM

What is called inhibition is the relative decrease from the control value, in per cent. Take `C[C@@H]1CCC[C@H](C)N1/C(CC1CCCCC1)=N/S(=O)(=O)C[C@@]12CCC(CC1=O)C2(C)C`: the inhibition at 1 µM in [1] is -1.5%. Also, in data set [2], the inhibition at 10 µM turned out to be 57.5%.

Turning to `Cc1ccc(S(=O)(=O)/N=C(\CC2CCCC2)N2[C@H](C)CCC[C@@H]2C)cc1`, the inhibition at 1 µM in [1] came out at 32.7%. Besides, the inhibition at 10 µM in data set [2] stood at 91.5%.

Regarding `Cc1ccc(S(=O)(=O)/N=C(\CC2CCCCC2)N2[C@H](C)CCC[C@@H]2C)cc1`, in data set [1], the inhibition at 1 µM came to 35%. In addition, in data set [3], the inhibition at 5 µM turned out to be 72%. Further, the inhibition at 10 µM in [2] was 97.9%. Further, the inhibition result in data set [4], in data set [5], in [10] and in data set [11] was “Active” in each case. Also, the result in data set [6], in data set [7], in data set [8] and in [9] was inactive.

In the case of `C[C@@H]1CCC[C@H](C)N1/C(CC1CCCCC1)=N/S(=O)(=O)c1ccccn1`, in data set [1], the inhibition at 1 µM is -20.2%. For the same molecule, the inhibition at 10 µM in [2] turned out to be 44.9%.

As for `C[C@@H]1CCC[C@H](C)N1/C(CC1CCCCC1)=N/S(=O)(=O)C(F)(F)F`, in data set [1], the inhibition at 1 µM is -1.1%. Moreover, the inhibition at 10 µM in [2] stood at 96.1%.

In the case of `C[C@@H]1CCC[C@H](C)N1/C(CC1CCCCC1)=N/S(=O)(=O)c1ccccc1`, in data set [1], the inhibition at 1 µM is 3.3%. Moreover, in data set [2], the inhibition at 10 µM came to 97.9%.

Take `Cc1ccc(S(=O)(=O)/N=C2\CCCCN2C(C)C)cc1`: the inhibition at 1 µM in [1] came out at 27.9%. Moreover, the inhibition at 10 µM in data set [2] was 6.1%.

As for `CCCCC1CCCCN(C(C)C)/C1=N/S(=O)(=O)c1ccc(C)cc1` (centres undefined), the inhibition at 1 µM in [1] was found to be 12.1%. Moreover, the inhibition at 10 µM in data set [2] was 90.1%.

For the molecule `CC(C)S(=O)(=O)/N=C(\CC1CCCCC1)N1[C@H](C)CCC[C@@H]1C`, the inhibition at 1 µM in data set [1] was 1.6%. The inhibition at 10 µM in [2] amounted to 12.6%.

As for `COc1ccc(S(=O)(=O)/N=C(\CC2CCCCC2)N(C(C)C)C2CCSCC2)cc1`, the inhibition at 1 µM in data set [1] is -10%. Besides, in data set [3], the inhibition at 5 µM is 53%. Besides, the inhibition at 10 µM in data set [2] came to 93%.

For `CCCCC1CCCN(C(C)C)/C1=N/S(=O)(=O)c1ccc(C)cc1` (centres undefined), the inhibition at 1 µM in data set [1] was 31.9%. Besides, the inhibition at 10 µM in data set [2] is 80.6%.

As for `COc1ccc(S(=O)(=O)/N=C(\CC2CCCCC2)N(C(C)C)C2CCCC2)cc1`, the inhibition at 1 µM in [1] was -86%. Further, in data set [3], the inhibition at 5 µM stood at 26%. Also, the inhibition at 10 µM in data set [2] amounted to 99%.

Consider `COc1ccc(S(=O)(=O)/N=C(\CC2CCCCC2)N(C(C)C)C2CCCCCC2)cc1`, for which the inhibition at 1 µM in data set [1] is -6%. Further, the inhibition at 5 µM in [3] came out at 74%. The inhibition at 10 µM in data set [2] was 99%.

Turning to `Cc1ccc(S(=O)(=O)/N=C(\CC2CCCCC2)N2CCCC3CCCCC32)cc1` (centres undefined), the inhibition at 1 µM in data set [1] came out at 33.1%. The inhibition at 10 µM in data set [2] is 78.9%.

Regarding `C[C@@H]1CCC[C@H](C)N1/C(CC1CCCCC1)=N/S(=O)(=O)c1cccnc1`, the inhibition at 1 µM in data set [1] is -23.6%. Moreover, the inhibition at 10 µM in data set [2] amounted to 56.1%.

`C[C@@H]1CCC[C@H](C)N1/C(CC1CCCCC1)=N/S(=O)(=O)N(C)C`: in data set [1], the inhibition at 1 µM is 11.8%. Also, in data set [2], the inhibition at 10 µM worked out at 68.4%.

Regarding `COc1ccc(S(=O)(=O)/N=C(\CC2CCCCC2)N2[C@H](C)CCC[C@@H]2C)cc1`, the inhibition at 5 µM in [3] was found to be 62%. The inhibition at 10 µM in [2] turned out to be 98%.

For the molecule `COc1ccc(S(=O)(=O)/N=C(\CC2CCCCC2)N(C(C)C)C2CCOCC2)cc1`, the inhibition at 1 µM in data set [1] was -14%. Besides, the inhibition at 5 µM in data set [3] is 28%. For the same molecule, the inhibition at 10 µM in data set [2] is 39%.

`CCCCC/C(=N\S(=O)(=O)c1ccc(C)cc1)N1[C@H](C)CCC[C@@H]1C`: the inhibition at 1 µM in data set [1] amounted to 20.9%. In addition, the inhibition at 10 µM in [2] turned out to be 99.8%.

Regarding `Cc1ccc(S(=O)(=O)/N=C(\C=C2CCCCC2)N2[C@H](C)CCC[C@@H]2C)cc1`, the inhibition at 1 µM in data set [1] was found to be 25.5%. Besides, the inhibition at 10 µM in data set [2] worked out at 23.3%.

As to `Cc1ccc(S(=O)(=O)/N=C(\C2CCCCC2)N2[C@H](C)CCC[C@@H]2C)cc1`, the inhibition at 1 µM in [1] turned out to be 22.8%. Besides, the inhibition at 10 µM in data set [2] is 24.1%.

Turning to `COc1ccc(S(=O)(=O)/N=C(\CC2CCCCC2)N2CCCCCC2)cc1`, the inhibition at 1 µM in data set [1] was -30%. Besides, the inhibition at 5 µM in data set [3] turned out to be 49%. The inhibition at 10 µM in data set [2] worked out at 88%.

In the case of `COc1ccc(S(=O)(=O)/N=C(\CC2CCCCC2)N(C(C)C)C2CCCCCCC2)cc1`, the inhibition at 1 µM in data set [1] was found to be 5%. The inhibition at 5 µM in data set [3] was found to be 88%. Besides, in data set [2], the inhibition at 10 µM is 100%. Further, the Activity result in data set [12] was “Toxic”.

With `Cc1ccc(S(=O)(=O)/N=C2\CCCCCN2C(C)C)cc1`, the inhibition at 1 µM in data set [1] amounted to 27.1%. Further, the inhibition at 10 µM in [2] was 39.3%.
